Measurements of several laboratories.
Lines come from different studies, so protocols differ.
Target: Receptor tyrosine-protein kinase erbB-4 (ERBB4, Homo sapiens, UniProt Q15303)

C#Cc1cc(-c2cc(Nc3nc(N[C@@H](C)c4ccc(F)cn4)ncc3Cl)n[nH]2)ccc1C=O
inhibition (enzyme activity; inhibitor; 0.2 µM): 54.3%

N#Cc1ccc(NC(=O)Nc2ccccc2)cc1
remaining binding (cell-free assay; competition with immobilised ligand; 25 µM): 100%

CC#CC(=O)N1CCC[C@H]1c1nc(-c2ccc(C(=O)Nc3ccccn3)cc2)c2c(N)nccn12
inhibition (enzyme activity; inhibitor; 1 µM): 96%

C1=C/COCc2cc(ccc2OCCN2CCCC2)Nc2nccc(n2)-c2cccc(c2)COC/1
remaining binding (binding; 0.1 µM): 88%

CCCCC(=O)Nc1ccc(-c2ccc3ncn(CCC)c(=O)c3c2)cn1
remaining binding (binding; competition with immobilised ligand; 0.5 µM): 100%

C=CC(=O)N1CCC[C@@H](n2nc(-c3ccc(Oc4ccccc4)cc3)c3c(N)ncnc32)C1
inhibition (enzyme activity; inhibitor; 1 µM): 100%

C#Cc1cnc(Nc2ccnc(CO)c2)nc1Nc1ccccc1S(C)(=O)=NC#N (centres unmarked)
remaining signal (cell-free assay; 1 µM): 86%

Cc1ccc(NC(=O)c2ccnc(C(F)(F)F)c2)cc1-c1cc(OCCO)nc(N2CCOCC2)c1
remaining binding (binding; competition with immobilised ligand; 1 µM): 99%

COc1c(Cl)cccc1Nc1c(-c2ccncc2OC[C@@H]2COCCO2)[nH]c2c1C(=O)NCC2
inhibition (enzyme activity; inhibitor; radiometric; 1 µM): > 80%

COc1ccc2oc(-c3ccc4nc(N)oc4c3)c/c(=N\c3ccccc3NC(=O)CCN)c2c1
remaining binding (binding; 1 µM): 109%

CN1CCN(C(=O)c2ccc(NC(=O)Nc3ccc(N(C)c4ccnc(Nc5ccc(CS(C)(=O)=O)cc5)n4)cc3)cc2)CC1
remaining binding (binding; competition with immobilised ligand; 1 µM): 77%
